Here are results for 15 molecules from ChEMBL document CHEMBL3244342, “Haloacetamido analogues of 2-amino-2-deoxy-D-glucose and 2-amino-2-deoxy-D-galactose. Syntheses and effects on the Friend murine erythroleukemia” (J Med Chem, 1978).

Active and inactive are the calls of the source. No cut-off for these calls is given here. Bounds are passed on as bounds.

Series [1] is described as follows: Toxicity in ip dosed BDF1 mouse assessed as animal killed administered as single dose. The following applies: in vivo.
Series [2] has as its system Leukemia cell. Description: Antitumor activity against DBA/2J mouse Friend erythroleukemia cells allografted ip dosed DBA/2 mouse assessed as increase in host survival time administered on days 1, 2 and 3 after tumor transplantation. Type of series: functional, organism-based.
In series [3] the test system is Leukemia cell. As to the kind of experiment: Induction of cell differentiation in DBA/2J mouse Friend erythroleukemia cells assessed as proportion of hemoglobin containing cells at IC50 concentration for antiproliferative effect after 3 days by benzidine peroxide staining. Type of series: functional, cell-based. The procedure, abridged: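 Exponentially growing cells seeded at 10^5 cells/mL in DMEM with 10% fetal calf serum at 37 °C and 10% CO2, incubated 3 days with the analogue. Ethanol vehicle final ≤0.125%. Hemoglobin-containing cells scored by benzidine peroxide stain. Controls received no drug or the inducer bis(acetyl)diaminopentane.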

The nature of series [4]: Antiproliferative activity against DBA/2J mouse Friend erythroleukemia cells after 3 days by cell counter. The following applies: Leukemia cell, 72 h. Type of series: functional, cell-based. In outline: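 Log-phase suspension cultures in DMEM with 10% fetal calf serum, penicillin/streptomycin, 37 °C, 10% CO2, seeded at 10^5 cells/mL. Continuous exposure to a range of concentrations for 3 days. Water-insoluble agents given in ethanol (final ≤0.125%). Cells counted by Coulter counter. IC50 is the concentration giving 50% inhibition of multiplication versus vehicle-treated controls.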

The nature of series [5]: Inhibition of bis(acetyl)diaminopentane-induced cell differentiation in DBA/2J mouse Friend erythroleukemia cells assessed as proportion of hemoglobin containing cells at 1 mM after 3 days by benzidine peroxide staining (reference value: 82.2 +/- 2.4%). Type of series: functional. As to conditions: Leukemia cell, 72 h.
Series [6] can be described thus: Inhibition of cell growth of DBA/2J mouse Friend erythroleukemia cells at 1 mM after 3 days in presence of bis(acetyl)diaminopentane. The following applies: Leukemia cell, 72 h. It counts as functional. In outline:
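Log-phase Friend erythroleukemia cells (DBA/2J origin) were seeded at 10⁵ cells/mL in DMEM plus 10% fetal calf serum at 37 °C under 10% CO₂. Analogue at 1 mM was combined with the inducer bis(acetyl)diaminopentane at 4.5 mM. After 3 days, cell numbers were counted with a Coulter counter to give percent cytostasis.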

A short description of series [7]: Inhibition of cell growth of DBA/2J mouse Friend erythroleukemia cells at 4 uM after 3 days in presence of bis(acetyl)diaminopentane. Type of series: functional. As to conditions: Leukemia cell, 72 h. In outline:
(§1)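 Exponentially growing cells seeded at 10^5 cells/mL, exposed for 3 days to 4.5 mM bis(acetyl)diaminopentane together with the analogue. Cell numbers counted by Coulter counter. Cytostasis expressed relative to untreated control cultures.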

The nature of series [8]: Inhibition of cell growth of DBA/2J mouse Friend erythroleukemia cells at 0.4 mM after 3 days in presence of bis(acetyl)diaminopentane. The following applies: Leukemia cell, 72 h. Type of series: functional. The procedure, abridged:
as §1

The nature of series [9]: Bis(acetyl)diaminopentane-induced cell differentiation in DBA/2J mouse Friend erythroleukemia cells assessed as proportion of hemoglobin containing cells at 0.4 mM after 3 days by benzidine peroxide staining (reference value: 82.2 +/- 2.4%). As to conditions: Leukemia cell, 72 h.

Consider `O=C(O)CF` [FLUOROACETATE], for which the LD50 in series [1] came to 100 µmol/kg. Further, the result in series [2] was inactive.
In the case of `CC(=O)OC[C@H]1O[C@@H](OC(C)=O)[C@H](NC(=O)CCl)[C@@H](OC(C)=O)[C@@H]1OC(C)=O`, the LD50 in series [1] turned out to be 940 µmol/kg. Further, the outcome in series [3] and in [2] was inactive. Further, the IC50 in series [4] came to 8 µM.
With `CC(=O)N[C@H]1[C@H](OC(C)=O)O[C@H](COC(C)=O)[C@@H](OC(C)=O)[C@@H]1OC(C)=O`, the midpoint of inhibition in series [4], the IC50, lay at 400 µM. In addition, the outcome in series [2] was inactive.
The like results for `NC(=O)CCl` were, in that order, 200 µM and “inactive”.
As to `O=C(CF)N[C@@H]1[C@@H](O)[C@H](O)[C@@H](CO)O[C@H]1O`, the figures for the inhibition at 1000 µM in series [5] and in series [6] were 69.5% and 83%, respectively. Besides, the 50% lethal dose (LD50) in series [1] was determined as 180 µmol/kg. Moreover, the outcome in series [3] and in series [2] was inactive. In series [4], the 50% inhibitory concentration (IC50) is 1000 µM.
Consider `CC(=O)OC[C@H]1O[C@@H](OC(C)=O)[C@H](NC(=O)CBr)[C@@H](OC(C)=O)[C@H]1OC(C)=O`, for which, in series [1], the LD50 was found to be 220 µmol/kg. For the same molecule, the inhibition at 4 µM in [7] turned out to be 83%. Also, the outcome in series [3] and in [2] was inactive. Half-maximal inhibition in [4] (IC50) required 4 µM.
For the molecule `O=C(CBr)N[C@@H]1[C@@H](O)[C@H](O)[C@@H](CO)O[C@H]1O`, the 50% lethal dose (LD50) in series [1] is above 2400 µmol/kg. Besides, in series [2], the result was inactive.
With `O=C(CF)N[C@@H]1[C@@H](O)[C@@H](O)[C@@H](CO)O[C@H]1O`, the LD50 in series [1] was determined as 740 µmol/kg. The result in series [2] was inactive.
`O=C(CCl)N[C@@H]1[C@@H](O)[C@@H](O)[C@@H](CO)O[C@H]1O`: the LD50 in series [1] was determined as 1500 µmol/kg. In addition, the result in series [2] was inactive.
Taken in the same sequence, the figures for `O=C(CBr)N[C@@H]1[C@@H](O)[C@@H](O)[C@@H](CO)O[C@H]1O` were 1700 µmol/kg and “inactive”.
As to `O=C(CCl)N[C@@H]1[C@@H](O)[C@H](O)[C@@H](CO)O[C@H]1O`, in [8], the inhibition at 400 µM came out at 83%. In addition, the median lethal dose (LD50) in series [1] was 2000 µmol/kg. Besides, the result in series [3] and in [2] was inactive. Further, in [9], the benzidine-positive cells % at 400 µM amounted to 24%. Moreover, in [4], the IC50 worked out at 400 µM.
For the molecule `CC(=O)OC[C@H]1O[C@@H](OC(C)=O)[C@H](NC(=O)CF)[C@@H](OC(C)=O)[C@@H]1OC(C)=O`, the 50% lethal dose (LD50) in [1] turned out to be 170 µmol/kg. The outcome in series [3] and in series [2] was inactive. The same molecule gave an IC50 in series [4] of 60 µM.
With `CC(=O)OC[C@H]1O[C@@H](OC(C)=O)[C@H](NC(=O)CF)[C@@H](OC(C)=O)[C@H]1OC(C)=O`, the LD50 in series [1] was 980 µmol/kg. Besides, the outcome in series [3] and in series [2] was inactive. In addition, the 50% inhibitory concentration (IC50) in series [4] was determined as 60 µM.
With `CC(=O)OC[C@H]1O[C@@H](OC(C)=O)[C@H](NC(=O)CBr)[C@@H](OC(C)=O)[C@@H]1OC(C)=O`, in series [1], the LD50 worked out at 210 µmol/kg. The result in series [3] and in series [2] was inactive. This molecule returned a half-inhibitory concentration (IC50) in [4] of 3 µM.
As to `CC(=O)OC[C@H]1O[C@@H](OC(C)=O)[C@H](NC(=O)CCl)[C@@H](OC(C)=O)[C@H]1OC(C)=O`, the LD50 in [1] was 670 µmol/kg. Also, the outcome in series [3] and in series [2] was inactive. This molecule came in with an IC50 in series [4] of 15 µM.
